Results reported in ChEMBL document CHEMBL4049439, “Synthesis and Characterization of Tetrahydropyran-Based Bacterial Topoisomerase Inhibitors with Antibacterial Activity against Gram-Negative Bacteria” (J Med Chem, 2017).
≈ marks a conversion by molar mass, not a printed value.

Legend:
[1] = Inhibition of wild-type Escherichia coli DNA gyrase supercoiling activity using relaxed pBR322 DNA as substrate by ethidium bromide based agarose gel electrophoresis
Staphylococcus aureus [2] = experiment: Antibacterial activity against Staphylococcus aureus ATCC 29213 by CLSI broth microdilution method; format: functional
Acinetobacter baumannii [3] = experiment: Antibacterial activity against fluoroquinolone-resistant Acinetobacter baumannii T6474 by CLSI broth microdilution method; format: functional
Cavia porcellus [4] = experiment: (§1) Cardiotoxicity in Dunkin-Hartley guinea pig assessed as free plasma concentration causing effect on QRS interval administered as iv at 3 mg/kg for first 20 mins of infusion followed by 10 mg/kg for second 20 mins of infusion followed by 30 mg/kg for third 20 mins of infusion by LC-MS/MS analysis; format: toxicity, organism-based; details: in vivo
How it was run: (§2)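 Anesthetized guinea pigs received 3, 10 and 30 mg/kg iv over three consecutive 20 min periods. MAP, HR and ECG intervals (PR, QRS, RR, QT) recorded continuously. Blood drawn at the end of each period for drug levels. Value is the lowest plasma concentration differing from vehicle-treated animals. Free level uses unbound fraction from rapid equilibrium dialysis of guinea pig plasma.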

Pseudomonas aeruginosa [5] = experiment: Antibacterial activity against Pseudomonas aeruginosa ATCC 27853 by CLSI broth microdilution method; format: functional
[6] = Inhibition of wild-type Pseudomonas aeruginosa DNA topoisomerase-4 mediated supercoiled pBR322 DNA relaxation by ethidium bromide based agarose gel electrophoresis
Acinetobacter baumannii [7] = experiment: Antibacterial activity against multi-drug resistant Acinetobacter baumannii by CLSI broth microdilution method; format: functional
[8] = Terminal half-life in Wistar rat at 10 mg/kg, iv by LC-MS/MS analysis; format: ADME, organism-based; details: in vivo, read-out: beta t1/2 (converted)
How it was run: (§3)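 Rats dosed iv at 10 mg/kg or 1 mg/kg. Dose-normalized AUC (μg·h/(mL·dose)) and its unbound counterpart derived via fraction unbound. Clearance, unbound clearance, Vdss and half-life also derived.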

Cavia porcellus [9] = experiment: Cardiotoxicity in Dunkin-Hartley guinea pig assessed as free plasma concentration causing effect on QT interval administered as iv at 3 mg/kg for first 20 mins of infusion followed by 10 mg/kg for second 20 mins of infusion followed by 30 mg/kg for third 20 mins of infusion by LC-MS/MS analysis; format: toxicity, organism-based; details: in vivo; how it was run: as §2
Escherichia coli = experiment: Antibacterial activity against wild-type Escherichia coli ATCC 25922 by CLSI broth microdilution method; format: functional
[10] = Fraction unbound in Wistar rat plasma at 10 mg/kg, iv by rapid equilibrium dialysis; format: ADME, organism-based; how it was run: as §3
Klebsiella pneumoniae = experiment: Antibacterial activity against Klebsiella pneumoniae by CLSI broth microdilution method; format: functional
Pseudomonas aeruginosa [11] = experiment: Antibacterial activity against fluoroquinolone/carbapenem-resistant Pseudomonas aeruginosa by CLSI broth microdilution method; format: functional
[12] = Inhibition of wild-type Acinetobacter baumannii DNA topoisomerase-4 mediated supercoiled pBR322 DNA relaxation by ethidium bromide based agarose gel electrophoresis
[13] = Inhibition of wild-type Escherichia coli DNA topoisomerase-4 mediated supercoiled pBR322 DNA relaxation by ethidium bromide based agarose gel electrophoresis
[14] = Fraction unbound in Dunkin-Hartley guinea pig plasma administered as iv at 3 mg/kg for first 20 mins of infusion followed by 10 mg/kg for second 20 mins of infusion followed by 30 mg/kg for third 20 mins of infusion by rapid equilibrium dialysis; format: ADME, organism-based, Cavia porcellus
Canis familiaris = experiment: Dose normalized AUC in dog at 1 mg/kg, iv by LC-MS/MS analysis; format: ADME, organism-based, Canis lupus familiaris; details: in vivo
[15] = biological target: Voltage-gated inwardly rectifying potassium channel KCNH2 (Homo sapiens, UniProt Q12809); experiment: (§4) Inhibition of human ERG assessed as reduction of K+ current
Sequence of Voltage-gated inwardly rectifying potassium channel KCNH2 (Q12809 whole entry): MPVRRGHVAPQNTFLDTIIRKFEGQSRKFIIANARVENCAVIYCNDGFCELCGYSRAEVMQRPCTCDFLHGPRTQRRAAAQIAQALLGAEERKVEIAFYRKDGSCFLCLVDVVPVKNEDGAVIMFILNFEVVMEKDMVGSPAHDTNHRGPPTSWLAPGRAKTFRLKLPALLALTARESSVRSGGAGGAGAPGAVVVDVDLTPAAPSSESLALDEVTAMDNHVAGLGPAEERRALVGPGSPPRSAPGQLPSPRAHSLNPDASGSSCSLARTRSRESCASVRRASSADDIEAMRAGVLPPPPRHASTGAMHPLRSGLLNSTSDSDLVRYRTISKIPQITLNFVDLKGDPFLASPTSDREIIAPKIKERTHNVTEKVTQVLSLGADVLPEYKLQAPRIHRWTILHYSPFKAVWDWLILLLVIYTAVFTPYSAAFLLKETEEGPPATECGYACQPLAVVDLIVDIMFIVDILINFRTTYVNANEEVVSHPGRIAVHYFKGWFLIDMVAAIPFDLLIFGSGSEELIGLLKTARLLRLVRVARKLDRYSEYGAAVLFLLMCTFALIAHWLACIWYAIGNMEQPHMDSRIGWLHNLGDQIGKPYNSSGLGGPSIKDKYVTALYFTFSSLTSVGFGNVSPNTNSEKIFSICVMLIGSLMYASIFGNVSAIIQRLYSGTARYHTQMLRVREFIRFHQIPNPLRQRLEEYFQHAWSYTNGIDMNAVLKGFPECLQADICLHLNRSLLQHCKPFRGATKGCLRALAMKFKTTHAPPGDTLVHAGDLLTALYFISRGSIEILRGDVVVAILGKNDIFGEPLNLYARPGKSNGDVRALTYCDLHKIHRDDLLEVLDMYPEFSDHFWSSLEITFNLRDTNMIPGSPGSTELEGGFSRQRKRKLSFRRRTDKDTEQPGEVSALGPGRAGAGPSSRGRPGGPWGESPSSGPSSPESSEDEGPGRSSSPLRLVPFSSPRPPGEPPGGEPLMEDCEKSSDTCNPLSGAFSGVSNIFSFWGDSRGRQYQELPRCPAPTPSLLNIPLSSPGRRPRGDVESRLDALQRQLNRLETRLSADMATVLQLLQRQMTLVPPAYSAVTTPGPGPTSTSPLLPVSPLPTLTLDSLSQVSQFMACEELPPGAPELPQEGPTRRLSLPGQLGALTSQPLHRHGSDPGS

hERG (KCNH2) = hERG (KCNH2) (Homo sapiens, UniProt Q12809); experiment: as §4; details: human
Sequence of hERG (KCNH2) (Q12809 whole entry): as above

[16] = Volume of distribution at steady state in Wistar rat at 10 mg/kg, iv by LC-MS/MS analysis; format: ADME, organism-based; details: in vivo, read-out: Vdss
How it was run: (§5)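 Rats received a single intravenous dose of 10 or 1 mg/kg depending on the compound. Clearance, unbound clearance, Vdss, terminal half-life and dose-normalized AUC were derived from plasma exposure, with unbound fraction (fu) reported for this species.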

Serratia marcescens = experiment: Antibacterial activity against Serratia marcescens by CLSI broth microdilution method; format: functional
Cavia porcellus [17] = experiment: Cardiotoxicity in Dunkin-Hartley guinea pig assessed as free plasma concentration causing effect on PR interval administered as iv at 3 mg/kg for first 20 mins of infusion followed by 10 mg/kg for second 20 mins of infusion followed by 30 mg/kg for third 20 mins of infusion by LC-MS/MS analysis; format: toxicity, organism-based; details: in vivo; how it was run: as §2
Staphylococcus aureus [18] = experiment: Antibacterial activity against Staphylococcus aureus by CLSI broth microdilution method; format: functional
Rattus norvegicus [19] = experiment: Dose normalized unbound AUC in Wistar rat at 10 mg/kg, iv by LC-MS/MS analysis; format: ADME, organism-based; details: in vivo; how it was run: as §3
[20] = Lipophilicity, log D of the compound at pH 7.4; format: physicochemical; details: buffer
Enterococcus faecium = experiment: Antibacterial activity against multi-drug resistant Enterococcus faecium by CLSI broth microdilution method; format: functional
Cavia porcellus [21] = experiment: as §1, with “mean arterial pressure” for “QRS interval”; format: toxicity, organism-based; details: in vivo; how it was run: as §2
[22] = Half-life in dog at 1 mg/kg, iv by LC-MS/MS analysis; format: ADME, organism-based, Canis lupus familiaris; details: in vivo
How it was run: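 Dogs given 1 mg/kg iv. Clearance (mL/min/kg) and half-life (h) derived from plasma profiles.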

Streptococcus pneumoniae = experiment: Antibacterial activity against Streptococcus pneumoniae by CLSI broth microdilution method; format: functional
Rattus norvegicus [23] = experiment: Dose normalized AUC in Wistar rat at 10 mg/kg, iv by LC-MS/MS analysis; format: ADME, organism-based; details: in vivo; how it was run: as §3
[24] = Inhibition of wild-type Acinetobacter baumannii DNA gyrase supercoiling activity using relaxed pBR322 DNA as substrate by ethidium bromide based agarose gel electrophoresis
[25] = Inhibition of wild-type Pseudomonas aeruginosa DNA gyrase supercoiling activity using relaxed pBR322 DNA as substrate by ethidium bromide based agarose gel electrophoresis
[26] = Clearance in Wistar rat at 10 mg/kg, iv by LC-MS/MS analysis; format: ADME, organism-based; details: in vivo; how it was run: as §3
[27] = Volume of distribution at steady state in dog at 1 mg/kg, iv by LC-MS/MS analysis; format: ADME, organism-based, Canis lupus familiaris; details: in vivo, read-out: Vdss
How it was run: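 Dogs received a single intravenous dose of 1 mg/kg. Clearance, Vdss, terminal half-life and dose-normalized AUC were calculated from plasma concentration data.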

Enterobacter cloacae = experiment: Antibacterial activity against fluoroquinolone/carbapenem-resistant Enterobacter cloacae by CLSI broth microdilution method; format: functional
[28] = Cardiotoxicity against human induced pluripotent stem cell-derived cardiomyocytes assessed as total drug concentration causing effect on spontaneous rhythm after 5 to 60 mins by Fluo-4 dye based fluorescence assay; format: toxicity; details: cardiac muscle cell
How it was run: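 Spontaneous beating rhythm of human iPSC-derived cardiomyocytes monitored. Reported value is the lowest active concentration, free or total. Free/total conversion corrected for 20% serum in the test solution.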

Rattus norvegicus [29] = experiment: Unbound clearance in Wistar rat at 10 mg/kg, iv by LC-MS/MS analysis; format: ADME, organism-based; details: in vivo; how it was run: as §5
Streptococcus agalactiae = experiment: Antibacterial activity against Streptococcus agalactiae by CLSI broth microdilution method; format: functional
Streptococcus pyogenes = experiment: Antibacterial activity against Streptococcus pyogenes by CLSI broth microdilution method; format: functional

| SMILES | IC50 [1] [nM] | MIC (Staphylococcus aureus [2]) [µg/mL] | MIC (Acinetobacter baumannii [3]) [µg/mL] | Cp(f) (Cavia porcellus [4]) [nM] | MIC (Pseudomonas aeruginosa [5]) [µg/mL] | IC50 [6] [nM] | MIC (Acinetobacter baumannii [7]) [µg/mL] | half-life [8] [h] | Cp(f) (Cavia porcellus [9]) [nM] | MIC (Escherichia coli) [µg/mL] | fraction unbound [10] | MIC (Klebsiella pneumoniae) [µg/mL] | MIC (Pseudomonas aeruginosa [11]) [µg/mL] | IC50 [12] [nM] | IC50 [13] [nM] | fraction unbound at 20 min [14] | AUC/dose (Canis familiaris) [µg·h/mL] | IC50 [15] [nM] | IC20 (hERG (KCNH2)) [nM] | Vd [16] [L/kg] | also measured |
| --- | --- | --- | --- | --- | --- | --- | --- | --- | --- | --- | --- | --- | --- | --- | --- | --- | --- | --- | --- | --- | --- |
| COc1ccc2ncc(F)c(C[C@H](N)[C@@H]3CC[C@@H](NCc4ccc5c(n4)NC(=O)CO5)CO3)c2n1 | 125 | 0.03 (≈ 0.0622 µM) | 0.125 (≈ 0.259 µM) | 1800 | 1 (≈ 2.07 µM) | 30 | 0.125 to 4 (≈ 0.259 to 8.29 µM) | 8.8 | 530 | 0.125 (≈ 0.259 µM) | 0.15 | 1 to 4 (≈ 2.07 to 8.29 µM) | 1 to 2 (≈ 2.07 to 4.14 µM) | 125 | 30 | 0.33 | 34 | 5000 | 1200 | 25 | MIC (Serratia marcescens): 1 to 8 µg/mL (≈ 2.07 to 16.6 µM); Cp(f) (Cavia porcellus [17]): 1800 nM; MIC (Staphylococcus aureus [18]): 0.125 to 0.5 µg/mL (≈ 0.259 to 1.04 µM); fAUC/dose (Rattus norvegicus [19]): 29 µg·h/mL; logD [20]: 0.9; MIC (Enterococcus faecium): 0.063 to 0.5 µg/mL (≈ 0.131 to 1.04 µM); Cp(f) (Cavia porcellus [21]): 1800 nM; half-life [22]: 2.9 h; MIC (Streptococcus pneumoniae): 0.125 to 2 µg/mL (≈ 0.259 to 4.14 µM); AUC/dose (Rattus norvegicus [23]): 194 µg·h/mL; IC50 [24]: 125 nM; IC50 [25]: 30 nM; clearance [26]: 86 mL/min/kg; Vd [27]: 61 L/kg; MIC (Enterobacter cloacae): 0.25 to 4 µg/mL (≈ 0.518 to 8.29 µM); Drug uptake [28]: 0.5 µM; CL free (Rattus norvegicus [29]): 573 mL/min/kg; MIC (Streptococcus agalactiae): 2 µg/mL (≈ 4.14 µM); MIC (Streptococcus pyogenes): ≤ 0.03 µg/mL |
| COc1ccc2ccc(=O)n(C[C@H](N)[C@@H]3CC[C@@H](NCc4ccc5c(n4)NC(=O)CO5)CO3)c2n1 | 125 | 0.25 (≈ 0.52 µM) | 1 (≈ 2.08 µM) | 2700 | 1 (≈ 2.08 µM) | 30 | 1 to 16 (≈ 2.08 to 33.3 µM) | 9.1 | 2700 | 0.25 (≈ 0.52 µM) | 0.236 | 8 to 16 (≈ 16.6 to 33.3 µM) | 1 to 2 (≈ 2.08 to 4.16 µM) | 125 | 30 | 0.54 | 0.376 | 52000 | 13000 | 21 | MIC (Serratia marcescens): 8 to 16 µg/mL (≈ 16.6 to 33.3 µM); Cp(f) (Cavia porcellus [17]): 2700 nM; MIC (Staphylococcus aureus [18]): 0.25 to 2 µg/mL (≈ 0.52 to 4.16 µM); fAUC/dose (Rattus norvegicus [19]): 34 µg·h/mL; logD [20]: 0.3; MIC (Enterococcus faecium): 1 to 16 µg/mL (≈ 2.08 to 33.3 µM); Cp(f) (Cavia porcellus [21]): 28000 nM; half-life [22]: 1.3 h; MIC (Streptococcus pneumoniae): 0.25 to 8 µg/mL (≈ 0.52 to 16.6 µM); AUC/dose (Rattus norvegicus [23]): 145 µg·h/mL; IC50 [24]: 125 nM; IC50 [25]: 125 nM; clearance [26]: 110 mL/min/kg; Vd [27]: 2.5 L/kg; MIC (Enterobacter cloacae): 2 to 16 µg/mL (≈ 4.16 to 33.3 µM); Drug uptake [28]: 0.31 to 0.93 µM; CL free (Rattus norvegicus [29]): 144 mL/min/kg; MIC (Streptococcus agalactiae): 4 µg/mL (≈ 8.32 µM); MIC (Streptococcus pyogenes): ≤ 0.03 µg/mL |
